According to ChEMBL document CHEMBL3867444, “Design and synthesis of new potent PTP1B inhibitors with the skeleton of 2-substituted imino-3-substituted-5-heteroarylidene-1,3-thiazolidine-4-one: Part I” (Eur J Med Chem, 2016):

Columns and labels:
[1] = target: T1, Tyrosine-protein phosphatase non-receptor type 1 (Homo sapiens, UniProt P18031); assay: Inhibition of human recombinant GST-tagged PTP1B catalytic domain expressed in Escherichia coli BL21-[…] plus (DE3) using pNPP as substrate
T1 sequence (P18031 whole entry): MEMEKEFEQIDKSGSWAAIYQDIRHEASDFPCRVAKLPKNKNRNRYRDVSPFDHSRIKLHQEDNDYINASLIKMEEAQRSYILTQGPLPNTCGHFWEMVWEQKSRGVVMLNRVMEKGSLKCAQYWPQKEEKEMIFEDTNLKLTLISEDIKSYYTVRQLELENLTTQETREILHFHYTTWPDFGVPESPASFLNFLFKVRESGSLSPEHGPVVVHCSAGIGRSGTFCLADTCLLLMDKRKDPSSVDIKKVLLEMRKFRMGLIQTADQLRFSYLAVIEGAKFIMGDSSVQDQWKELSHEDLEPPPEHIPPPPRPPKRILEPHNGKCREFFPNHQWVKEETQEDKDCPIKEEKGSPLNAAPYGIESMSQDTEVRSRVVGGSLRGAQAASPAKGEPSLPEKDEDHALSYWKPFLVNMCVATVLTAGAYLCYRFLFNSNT

[2] = target: T2, Tyrosine-protein phosphatase non-receptor type 1 (Homo sapiens) (UniProt P18031); assay: Inhibition of human recombinant GST-tagged PTP1B catalytic domain expressed in Escherichia coli BL21-[…] plus (DE3) at 5 ug/ml using pNPP as substrate relative to control
T2 sequence (whole entry): T1 sequence (P18031 whole entry)

[3] = target: T3, M-phase inducer phosphatase 2 (Homo sapiens, UniProt P30305); assay: Inhibition of human recombinant GST-tagged CDC25B assessed as reduction in dephosphorylation of florigenic phosphatase substrate preincubated for 1 hr followed by substrate addition measured after 1 hr by fluorescence assay
T3 sequence (P30305 whole entry): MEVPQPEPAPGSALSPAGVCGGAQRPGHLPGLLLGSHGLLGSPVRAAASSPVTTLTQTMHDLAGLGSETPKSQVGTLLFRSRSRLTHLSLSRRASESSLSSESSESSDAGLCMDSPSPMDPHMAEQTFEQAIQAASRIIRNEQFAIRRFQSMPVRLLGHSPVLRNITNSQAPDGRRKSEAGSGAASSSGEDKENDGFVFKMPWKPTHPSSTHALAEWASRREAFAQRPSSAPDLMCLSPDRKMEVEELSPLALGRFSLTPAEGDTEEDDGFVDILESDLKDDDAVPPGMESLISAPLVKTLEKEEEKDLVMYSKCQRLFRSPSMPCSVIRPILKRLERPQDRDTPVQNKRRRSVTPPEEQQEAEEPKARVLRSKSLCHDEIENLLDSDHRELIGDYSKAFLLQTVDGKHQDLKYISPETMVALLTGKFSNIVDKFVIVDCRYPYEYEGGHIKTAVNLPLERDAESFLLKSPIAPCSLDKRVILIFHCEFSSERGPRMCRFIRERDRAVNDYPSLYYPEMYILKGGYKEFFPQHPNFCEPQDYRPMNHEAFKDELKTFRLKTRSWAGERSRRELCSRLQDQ
Procedure, shortened: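 Purified GST-CDC25B fusion protein was preincubated with compound for 1 h, then fluorescein diphosphate (5mM) was added. Fluorescence was read within the linear range of the reaction after 1 h at room temperature. Na₃VO₄ served as positive control and DMSO as negative control.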

[4] = target: T2, Tyrosine-protein phosphatase non-receptor type 1 (Homo sapiens); assay: Inhibition of human recombinant GST-tagged PTP1B catalytic domain expressed in Escherichia coli BL21-[…] plus (DE3) at 20 ug/ml using pNPP as substrate relative to control
[5] = target: T4, M-phase inducer phosphatase 2 (Homo sapiens) (UniProt P30305); assay: Inhibition of human recombinant GST-tagged CDC25B assessed as reduction in dephosphorylation of florigenic phosphatase substrate at 5 ug/ml preincubated for 1 hr followed by substrate addition measured after 1 hr by fluorescence assay relative to control
T4 sequence (whole entry): T3 sequence (P30305 whole entry)

[6] = target: T1, Tyrosine-protein phosphatase non-receptor type 1; assay: Inhibition of PTP1B (unknown origin)

Row | IC50 [1] | inhibition [2] | IC50 [3] | inhibition [4] | inhibition [5] | IC50 [6] | Molecule
1 | 8.66 µM | 81.1% | 1.66 µM | 99.9% | 83.7% |  | CCOC(=O)c1c(C)[nH]c(/C=C2\S/C(=N\c3ccccc3)N(c3ccccc3)C2=O)c1C
2 |  | 49% | 5.83 µM | 95.8% | 80.2% |  | CCOC(=O)c1c(C)[nH]c(/C=C2\S/C(=N/O)N(C(C)C)C2=O)c1C
3 |  |  |  | 28.4% |  |  | CCOC(=O)c1c(C)[nH]c(/C=C2\S/C(=N\c3ccc(C)cc3)N(c3ccc(C)cc3)C2=O)c1C
4 |  | 47.7% | 2.74 µM | 98.7% | 76.5% |  | CCOC(=O)c1c(C)[nH]c(/C=C2\S/C(=N\c3ccc(OC)cc3)N(c3ccc(OC)cc3)C2=O)c1C

More lines, now with the values behind:

Row | Molecule | IC50 [1] | inhibition [2] | IC50 [3] | inhibition [4] | inhibition [5] | IC50 [6]
5 | CCOC(=O)c1c(C)[nH]c(/C=C2\S/C(=N\c3ccccc3F)N(c3ccccc3F)C2=O)c1C |  | 45% | 3.66 µM | 98.3% | 64.2% | 
6 | CCOC(=O)c1c(C)[nH]c(/C=C2\S/C(=N\c3ccc(F)cc3)N(c3ccc(F)cc3)C2=O)c1C | 6.09 µM | 82.7% | 2.87 µM | 94.5% | 84.7% | 
7 | CC/N=C1\S/C(=C\c2ccc(OCCN(C)c3ccccn3)cc2)C(=O)N1CC |  |  |  | 42.1% |  | 
8 | Cc1cc(I)cc2c1NC(c1cccc(N)c1)C1CC=CC21 (stereo not given) |  |  |  |  |  | 7.5 µM
9 | CC(C)N1C(=O)/C(=C/c2ccc(OCCN(C)c3ccccn3)cc2)S/C1=N\O |  | 19.3% | 2.47 µM | 67.5% | 98.5% | 
10 | CCOC(=O)c1c(C)[nH]c(/C=C2\S/C(=N\c3cccc(F)c3)N(c3cccc(F)c3)C2=O)c1C | 6.83 µM | 74.2% | 3.39 µM | 96.3% | 82.8% | 
11 | SODIUM ORTHOVANAD |  |  | 0.91 µM |  |  | 
